Reference: ChEMBL document CHEMBL1932980, “Structure-activity relationships of 2-amino-3-aroyl-4-[(4-arylpiperazin-1-yl)methyl]thiophenes. Part 2: Probing the influence of diverse substituents at the phenyl of the arylpiperazine moiety on allosteric enhancer activity at the A₁ adenosine receptor” (Bioorg Med Chem, 2012)

Columns and labels:
[1] = molecular target: T1, Adenosine receptor A1 (Homo sapiens) (UniProt P30542); experiment: Binding affinity to recombinant human A1 adenosine receptor allosteric site expressed in CHO cells assessed as [3H]DPCPX Bmax shift at 10 uM after 90 mins relative to control; format: cell-based
T1 sequence (whole entry): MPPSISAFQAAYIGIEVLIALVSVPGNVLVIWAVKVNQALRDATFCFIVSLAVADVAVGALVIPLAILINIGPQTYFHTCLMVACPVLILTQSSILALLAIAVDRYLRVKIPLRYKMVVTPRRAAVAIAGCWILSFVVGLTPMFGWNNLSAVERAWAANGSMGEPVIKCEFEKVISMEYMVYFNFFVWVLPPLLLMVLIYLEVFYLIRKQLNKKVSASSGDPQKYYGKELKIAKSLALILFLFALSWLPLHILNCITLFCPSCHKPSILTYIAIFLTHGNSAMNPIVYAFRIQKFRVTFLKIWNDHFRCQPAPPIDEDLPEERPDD
Summary of the method: (§1)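 Saturation binding of [3H]DPCPX (0.05–20 nM) to hA1CHO membranes, run in triplicate, 90 min at 25 °C, in 50 mM Tris–HCl pH 7.4, with or without test compound at final 10 µM. Nonspecific binding taken with 1 µM DPCPX. KD and Bmax fitted by LIGAND. Shift is the fold of Bmax increase over control.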

[2] = molecular target: T1, Adenosine receptor A1 (Homo sapiens); experiment: Binding affinity to recombinant human A1 adenosine receptor allosteric site expressed in CHO cells assessed as potentiation of CCPA-induced [3H]DPCPX displacement at 10 uM after 90 mins relative to control; format: cell-based
Summary of the method: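 Competition of CCPA (0.01 nM–1 µM) against 1 nM [3H]DPCPX on hA1CHO membranes, run in triplicate, 90 min at 25 °C, in 50 mM Tris–HCl pH 7.4, with or without test compound at 10 µM. Nonspecific binding taken with 1 µM DPCPX. Ki by Cheng–Prusoff. Shift = Ki(CCPA)/Ki(CCPA + 10 µM compound).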

[3] = molecular target: T1, Adenosine receptor A1 (Homo sapiens); experiment: Allosteric enhancer activity at recombinant human A1 adenosine receptor expressed in CHO cells assessed as change in forskolin-induced cAMP production at 0.01 uM after 6 mins by radioimmunoassay; format: functional, cell-based
Summary of the method: (§2)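 hA1CHO cells (about 8000 fmol/mg protein) thawed from low-passage stocks, grown in Ham's F-12 with 10% FBS and G-418, then plated 48 h. Test compound at 0.01, 0.1, 1 or 10 µM with CPA (0.05–0.1 nM) for 6 min at 36 °C. Stopped with HCl (final 50 mM). cAMP in acidified extracts measured by radioimmunoassay. Reference enhancer run in each experiment. Four experiments per concentration.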

[4] = molecular target: T1, Adenosine receptor A1 (Homo sapiens); experiment: Binding affinity to recombinant human A1 adenosine receptor allosteric site expressed in CHO cells assessed as [3H]CCPA Bmax shift at 10 uM after 90 mins relative to control; format: cell-based
Summary of the method: as §1, with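 “[3H]CCPA” for “[3H]DPCPX”, “membranes. Membranes pretreated with adenosine deaminase 3 UI/mL for 30 min at 37 °C. Run” for “membranes, run”, “R-PIA.” for “DPCPX. KD and”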

[5] = molecular target: T1, Adenosine receptor A1 (Homo sapiens); experiment: Allosteric enhancer activity at recombinant human A1 adenosine receptor expressed in CHO cells assessed as change in forskolin-induced cAMP production at 1 uM after 6 mins by radioimmunoassay; format: functional, cell-based; summary of the method: as §2
[6] = molecular target: T2, Adenosine receptor A3 (Homo sapiens) (UniProt P0DMS8); experiment: Displacement of [3H]MRE3008F20 from recombinant human A3 adenosine receptor expressed in CHO cells at 10 uM after 120 mins by scintillation counting; format: cell-based
T2 sequence (whole entry): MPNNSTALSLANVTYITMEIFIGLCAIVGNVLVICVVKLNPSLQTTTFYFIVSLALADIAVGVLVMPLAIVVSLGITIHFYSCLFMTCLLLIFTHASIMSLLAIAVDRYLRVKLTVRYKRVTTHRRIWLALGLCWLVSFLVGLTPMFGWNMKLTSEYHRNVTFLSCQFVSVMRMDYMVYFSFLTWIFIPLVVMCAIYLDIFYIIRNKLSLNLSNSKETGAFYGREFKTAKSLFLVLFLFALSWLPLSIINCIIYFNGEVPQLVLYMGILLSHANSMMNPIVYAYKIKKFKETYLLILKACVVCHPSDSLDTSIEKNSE
Summary of the method: (§3)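 Membranes from hA3CHO cells incubated with 2 nM [3H]MRE 3008F20 in 50 mM Tris–HCl, 10 mM MgCl2, 1 mM EDTA, pH 7.4 at 4 °C for 120 min. Compound added from a 100-fold DMSO stock, 1% DMSO final, also in controls. Separated by GF/B filtration and counted by scintillation. Result given as % of control specific binding.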

[7] = molecular target: T1, Adenosine receptor A1 (Homo sapiens); experiment: Allosteric enhancer activity at recombinant human A1 adenosine receptor expressed in CHO cells assessed as change in forskolin-induced cAMP production at 10 uM after 6 mins by radioimmunoassay; format: functional, cell-based; summary of the method: as §2
[8] = molecular target: T1, Adenosine receptor A1 (Homo sapiens); experiment: Allosteric enhancer activity at recombinant human A1 adenosine receptor expressed in CHO cells assessed as change in forskolin-induced cAMP production at 0.1 uM after 6 mins by radioimmunoassay; format: functional, cell-based; summary of the method: as §2
[9] = molecular target: T1, Adenosine receptor A1 (Homo sapiens); experiment: Displacement of [3H]DPCPX from recombinant human A1 adenosine receptor expressed in CHO cells at 10 uM after 120 mins by scintillation counting; format: cell-based
Summary of the method: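 Membranes from hA1CHO cells incubated with 1 nM [3H]DPCPX in 50 mM Tris–HCl pH 7.4 at 25 °C for 120 min. Compound added from a 100-fold DMSO stock, so 1% DMSO final, also present in controls. Bound ligand separated on GF/B filters and counted by scintillation. Result given as % of control specific binding.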

[10] = molecular target: Adenosine receptor A2a (Homo sapiens) (UniProt P29274); experiment: Displacement of [3H]ZM241385 from recombinant human A2A adenosine receptor expressed in CHO cells at 10 uM after 60 mins by scintillation counting; format: cell-based
Adenosine receptor A2a (Homo sapiens), sequence (P29274 whole entry): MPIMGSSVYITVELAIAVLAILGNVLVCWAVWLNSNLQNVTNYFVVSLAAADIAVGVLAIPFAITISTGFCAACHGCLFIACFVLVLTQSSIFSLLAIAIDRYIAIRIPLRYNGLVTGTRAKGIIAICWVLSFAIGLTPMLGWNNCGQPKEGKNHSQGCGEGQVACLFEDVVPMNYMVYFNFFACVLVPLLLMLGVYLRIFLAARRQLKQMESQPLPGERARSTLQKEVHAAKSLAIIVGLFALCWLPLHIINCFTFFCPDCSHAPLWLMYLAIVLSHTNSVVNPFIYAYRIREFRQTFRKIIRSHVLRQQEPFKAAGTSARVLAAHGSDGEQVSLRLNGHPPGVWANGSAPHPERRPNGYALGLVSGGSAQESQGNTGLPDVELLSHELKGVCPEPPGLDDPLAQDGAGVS
Summary of the method: as §3, with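 “hA2ACHO” for “hA3CHO”, “1” for “2”, “[3H]ZM 241385” for “[3H]MRE 3008F20”, “MgCl2,” for “MgCl2, 1 mM EDTA,”, “60” for “120”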

Row | fold change (FC) [1] | fold change (FC) [2] | Activity [3] [%] | fold change (FC) [4] | Activity [5] [%] | inhibition [6] [%] | Activity [7] [%] | Activity [8] [%] | inhibition [9] [%] | inhibition [10] [%] | SMILES
1 | 1 | 3.7 | -2.2 | 4.5 | -43 | 0 | -82 | 4.2 | 0 | 1 | Nc1scc(CN2CCN(Cc3ccc(Cl)cc3)CC2)c1C(=O)c1ccc(Cl)cc1
2 | 0.9 | 1.6 | 0 | 1.6 | -30 | 0 | -76 | -3 | 0 | 0 | Nc1scc(CN2CCN(CCCc3ccc(Cl)cc3)CC2)c1C(=O)c1ccc(Cl)cc1
3 | 1 | 3.7 | -3.1 | 4.4 | -59 | 1 | -77 | -20 | 0 | 0 | Nc1scc(CN2CCN(c3cccc(Cl)c3)CC2)c1C(=O)c1ccc(Cl)cc1
4 | 0.9 | 1.4 | -5 | 1.4 | -25 | 0 | -62 | 1 | 0 | 1 | Nc1scc(CN2CCN(CC(=O)c3ccc(Cl)cc3)CC2)c1C(=O)c1ccc(Cl)cc1
5 | 1.1 | 5.3 | 0 | 6.8 | -51 | 1 | -74 | -13 | 0 | 0 | Nc1scc(CN2CCN(c3ccc(OC(F)(F)F)cc3)CC2)c1C(=O)c1ccc(Cl)cc1
6 | 1.1 | 4.8 | -13 | 6.2 | -66 | 2 | -79 | -5 | 0 | 0 | Nc1scc(CN2CCN(c3cc(F)cc(F)c3)CC2)c1C(=O)c1ccc(Cl)cc1
7 | 1.1 | 5.5 | -3.2 | 7.2 | -78 | 1 | -87 | -34 | 0 | 0 | Nc1scc(CN2CCN(c3ccc(F)c(F)c3)CC2)c1C(=O)c1ccc(Cl)cc1
8 | 1 | 3.7 | 2 | 4.4 | -54 | 0 | -74 | -11 | 0 | 0 | Nc1scc(CN2CCN(c3ccc(Cl)cc3Cl)CC2)c1C(=O)c1ccc(Cl)cc1
9 | 1 | 3.4 | 1.2 | 3.1 | -32 | 2 | -76 | -3.1 | 1 | 0 | Nc1scc(CN2CCN(CCc3ccc(Cl)cc3)CC2)c1C(=O)c1ccc(Cl)cc1
10 | 0.9 | 1.2 | 2.1 | 1.1 | 1.3 | 0 | 4 | 1.3 | 0 | 0 | Nc1scc(CN2CCN(c3c(F)cccc3F)CC2)c1C(=O)c1cccc(C(F)(F)F)c1
11 | 1 | 4.3 | -9.2 | 5.3 | -57 | 1 | -81 | -9.4 | 0 | 0 | Nc1scc(CN2CCN(c3ccc(Cl)cc3F)CC2)c1C(=O)c1ccc(Cl)cc1
12 | 1 | 3.8 | 3.1 | 4.7 | -59 | 2 | -80 | -13 | 1 | 0 | Nc1scc(CN2CCN(c3cc(F)ccc3F)CC2)c1C(=O)c1ccc(Cl)cc1
13 | 1 | 3.6 | 4.2 | 4.5 | -56 | 0 | -78 | -3.9 | 0 | 0 | Nc1scc(CN2CCN(c3c(F)cc(F)cc3F)CC2)c1C(=O)c1ccc(Cl)cc1
14 | 1.1 | 4.7 | -11 | 6 | -35 | 0 | -62 | -12 | 0 | 0 | Nc1scc(CN2CCN(c3cccc(F)c3)CC2)c1C(=O)c1cccc(C(F)(F)F)c1
15 | 1.1 | 5.5 | 4.2 | 7 | -60 | 0 | -78 | -21 | 0 | 0 | Nc1scc(CN2CCN(c3ccc(F)c(Cl)c3)CC2)c1C(=O)c1ccc(Cl)cc1
16 | 1 | 3.4 | -12 | 4.4 | -27 | 0 | -47 | -11 | 0 | 0 | Nc1scc(CN2CCN(c3ccc(C(F)(F)F)cc3)CC2)c1C(=O)c1cccc(C(F)(F)F)c1
17 | 0.9 | 1.2 | -1 | 1.1 | 7.3 | 0 | -7.4 | 3.6 | 0 | 0 | CC(C)N1CCN(Cc2csc(N)c2C(=O)c2ccc(Cl)cc2)CC1
